For orientation: MIC means the smallest concentration in the dilution series that meets the test's criterion for growth inhibition. Usually CC50 stands for the concentration at which the toxic effect on the cells reaches its halfway point.

Each structure is given as a SMILES string. Values after ≈ are worked out from the molar mass of the structure shown. Some results are limits rather than exact numbers.

Experimental findings from ChEMBL document CHEMBL1817648, “Synthesis and in vitro antibacterial activity of a series of novel gatifloxacin derivatives” (Eur J Med Chem, 2011) are described below.

The test system of data set [1] is Enterococcus faecalis. As to the kind of experiment: Antibacterial activity against Enterococcus faecalis 08-10 after 18 to 24 hrs by NCCLS M100-S11 two fold serial dilution method. Format: functional.
Data set [2] deals with Klebsiella pneumoniae. Kind of data set: Antibacterial activity against Klebsiella pneumoniae 09-22 after 18 to 24 hrs by NCCLS M100-S11 two fold serial dilution method. Format: functional.
The test system of data set [3] is Pseudomonas aeruginosa. As to the kind of experiment: Antibacterial activity against Pseudomonas aeruginosa 09-32 after 18 to 24 hrs by NCCLS M100-S11 two fold serial dilution method. Format: functional.
The test system of data set [4] is Escherichia coli. As to the kind of experiment: Antibacterial activity against Escherichia coli 08-22 after 18 to 24 hrs by NCCLS M100-S11 two fold serial dilution method. It is filed as functional.
Data set [5] concerns Enterococcus faecalis. As to the kind of experiment: Antibacterial activity against Enterococcus faecalis 08-12 after 18 to 24 hrs by NCCLS M100-S11 two fold serial dilution method. Format: functional.
Data set [6] has as its system Staphylococcus epidermidis. Kind of data set: Antibacterial activity against methicillin-sensitive Staphylococcus epidermidis 09-6 after 18 to 24 hrs by NCCLS M100-S11 two fold serial dilution method. Format: functional. In a few lines: (§1)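 Two-fold serial dilution in agar medium. MIC read as the lowest concentration giving complete inhibition of bacterial growth after incubation at 35 °C for 18–24 h.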

Data set [7] deals with Escherichia coli. As to the kind of experiment: Antibacterial activity against Escherichia coli ATCC 25922 after 18 to 24 hrs by NCCLS M100-S11 two fold serial dilution method. It is filed as functional. To be noted: ATCC25922.
Data set [8] relates to Streptococcus pneumoniae. Kind of data set: Antibacterial activity against Streptococcus pneumoniae 08-2 after 18 to 24 hrs by NCCLS M100-S11 two fold serial dilution method. Format: functional.
Data set [9] can be described thus: Cytotoxicity against african green monkey Vero cells after 72 hrs by MTT assay. Format: cell-based. To be noted: chlorocebus sabaeus. The method in brief:
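Vero cells were kept in Minimum Essential Medium with Earle's salts plus 10% fetal bovine serum at 37 °C under 5% CO₂. Cells were seeded at 1 × 10⁴ per well and allowed to recover 24 h. Medium was then replaced with assay medium containing compound or no drug, and cells were exposed for 72 h. CC₅₀ is the 50% cellular cytotoxic concentration.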
For orientation: Tetrazolium dyes change colour on reduction, which living cells bring about.

Data set [10] relates to Streptococcus pneumoniae. As to the kind of experiment: Antibacterial activity against Streptococcus pneumoniae 08-4 after 18 to 24 hrs by NCCLS M100-S11 two fold serial dilution method. Format: functional.
Data set [11] has as its system Escherichia coli. As to the kind of experiment: Antibacterial activity against Escherichia coli 08-21 after 18 to 24 hrs by NCCLS M100-S11 two fold serial dilution method. Format: functional.
Data set [12] concerns Staphylococcus epidermidis. As to the kind of experiment: Antibacterial activity against methicillin-resistant Staphylococcus epidermidis 09-4 after 18 to 24 hrs by NCCLS M100-S11 two fold serial dilution method. It is filed as functional. The method in brief: as §1
For data set [13], the system named is Enterococcus faecium. Kind of data set: Antibacterial activity against Enterococcus faecium 08-2 after 18 to 24 hrs by NCCLS M100-S11 two fold serial dilution method. It is filed as functional.
For data set [14], the system named is Pseudomonas aeruginosa. As to the kind of experiment: Antibacterial activity against Pseudomonas aeruginosa ATCC 27853 after 18 to 24 hrs by NCCLS M100-S11 two fold serial dilution method. It is filed as functional.
Data set [15] has as its system Staphylococcus aureus. Kind of data set: Antibacterial activity against methicillin-sensitive Staphylococcus aureus 08-1 after 18 to 24 hrs by NCCLS M100-S11 two fold serial dilution method. It is filed as functional.
The test system of data set [16] is Pseudomonas aeruginosa. As to the kind of experiment: Antibacterial activity against Pseudomonas aeruginosa 09-33 after 18 to 24 hrs by NCCLS M100-S11 two fold serial dilution method. It is filed as functional.
The subject of data set [17] is Staphylococcus epidermidis. Kind of data set: Antibacterial activity against methicillin-sensitive Staphylococcus epidermidis 09-3 after 18 to 24 hrs by NCCLS M100-S11 two fold serial dilution method. Format: functional. The method in brief: as §1
Data set [18] concerns Enterococcus faecium. As to the kind of experiment: Antibacterial activity against Enterococcus faecium 08-7 after 18 to 24 hrs by NCCLS M100-S11 two fold serial dilution method. Format: functional.
The subject of data set [19] is Pseudomonas aeruginosa. As to the kind of experiment: Antibacterial activity against Pseudomonas aeruginosa 09-34 after 18 to 24 hrs by NCCLS M100-S11 two fold serial dilution method. It is filed as functional.
For data set [20], the system named is Staphylococcus aureus. As to the kind of experiment: Antibacterial activity against methicillin-resistant Staphylococcus aureus 08-1 after 18 to 24 hrs by NCCLS M100-S11 two fold serial dilution method. It is filed as functional. In a few lines: as §1
In data set [21] the test system is Staphylococcus aureus. Kind of data set: Antibacterial activity against Staphylococcus aureus ATCC 25923 after 18 to 24 hrs by NCCLS M100-S11 two fold serial dilution method. It is filed as functional. To be noted: ATCC25923.
Data set [22] concerns Klebsiella pneumoniae. As to the kind of experiment: Antibacterial activity against Klebsiella pneumoniae 09-23 after 18 to 24 hrs by NCCLS M100-S11 two fold serial dilution method. It is filed as functional.

With `COc1c(N2CCN(CC(C)=O)C(C)C2)c(F)cc2c(=O)c(C(=O)O)cn(C3CC3)c12` (stereo not drawn), the MIC stood at 32 µg/mL (≈ 74.2 µM) in the data set on Enterococcus faecalis [1]; 16 µg/mL (≈ 37.1 µM) in the data set with Klebsiella pneumoniae [2]; 2 µg/mL (≈ 4.64 µM) in the data set on Pseudomonas aeruginosa [3]; 32 µg/mL (≈ 74.2 µM) in the data set on Escherichia coli [4]; 128 µg/mL (≈ 297 µM) with Enterococcus faecalis [5]; 0.25 µg/mL (≈ 0.579 µM) in data set [6]. The MIC was determined as 8 µg/mL (≈ 18.5 µM) against Escherichia coli [7]; 32 µg/mL (≈ 74.2 µM) with Streptococcus pneumoniae [8]; 2 µg/mL (≈ 4.64 µM) in the data set on Streptococcus pneumoniae [10]; 128 µg/mL (≈ 297 µM) with Escherichia coli [11]; 2 µg/mL (≈ 4.64 µM) in data set [12]; 32 µg/mL (≈ 74.2 µM) in the data set with Enterococcus faecium [13]. For the same compound, the MIC in the data set on Pseudomonas aeruginosa [14] was found to be 8 µg/mL (≈ 18.5 µM); against Staphylococcus aureus [15], 1 µg/mL (≈ 2.32 µM); in the data set with Pseudomonas aeruginosa [16], 128 µg/mL (≈ 297 µM); in [17] it was 0.25 µg/mL (≈ 0.579 µM); in the data set on Enterococcus faecium [18], 32 µg/mL (≈ 74.2 µM); against Pseudomonas aeruginosa [19], 16 µg/mL (≈ 37.1 µM). Besides, the MIC in the data set on Staphylococcus aureus [20] was determined as 16 µg/mL (≈ 37.1 µM); in the data set with Staphylococcus aureus [21], 0.25 µg/mL (≈ 0.579 µM); against Klebsiella pneumoniae [22], 2 µg/mL (≈ 4.64 µM). In data set [9], this compound registered a CC50 at 72 h of 500 µg/mL (≈ 1160 µM).
As to `COc1c(N2CCN(CCC(C)=O)C(C)C2)c(F)cc2c(=O)c(C(=O)O)cn(C3CC3)c12` (stereo not drawn), the minimum inhibitory concentration (MIC) against Enterococcus faecalis [1] worked out at 4 µg/mL (≈ 8.98 µM); in the data set on Klebsiella pneumoniae [2], 0.5 µg/mL (≈ 1.12 µM); against Pseudomonas aeruginosa [3], 0.25 µg/mL (≈ 0.561 µM); in the data set with Escherichia coli [4] it was 0.5 µg/mL (≈ 1.12 µM); against Enterococcus faecalis [5], 4 µg/mL (≈ 8.98 µM); in data set [6], 0.25 µg/mL (≈ 0.561 µM). Besides, the MIC is 0.5 µg/mL (≈ 1.12 µM) with Escherichia coli [7]; 4 µg/mL (≈ 8.98 µM) against Streptococcus pneumoniae [8]; 0.25 µg/mL (≈ 0.561 µM) in the data set with Streptococcus pneumoniae [10]; 4 µg/mL (≈ 8.98 µM) with Escherichia coli [11]; 0.25 µg/mL (≈ 0.561 µM) in data set [12]; 4 µg/mL (≈ 8.98 µM) in the data set with Enterococcus faecium [13]. The MIC with Pseudomonas aeruginosa [14] amounted to 1 µg/mL (≈ 2.24 µM); against Staphylococcus aureus [15] it was 0.25 µg/mL (≈ 0.561 µM); with Pseudomonas aeruginosa [16], 4 µg/mL (≈ 8.98 µM); in data set [17], 0.25 µg/mL (≈ 0.561 µM); against Enterococcus faecium [18] it was 4 µg/mL (≈ 8.98 µM); against Pseudomonas aeruginosa [19], 0.5 µg/mL (≈ 1.12 µM). For the same compound, the MIC with Staphylococcus aureus [20] was determined as 0.5 µg/mL (≈ 1.12 µM); in the data set on Staphylococcus aureus [21] it was 0.06 µg/mL (≈ 0.135 µM); with Klebsiella pneumoniae [22] it was 0.5 µg/mL (≈ 1.12 µM). This compound also returned a CC50 at 72 h in data set [9] of 9.84 µg/mL (≈ 22.1 µM).
With `CO/N=C(\C)CN1CCN(c2c(F)cc3c(=O)c(C(=O)O)cn(C4CC4)c3c2OC)CC1C` (stereo not drawn), the MIC against Enterococcus faecalis [1] was more than 128 µg/mL; in the data set on Klebsiella pneumoniae [2] it was more than 128 µg/mL; against Pseudomonas aeruginosa [3], 64 µg/mL (≈ 139 µM); in the data set on Escherichia coli [4] it was more than 128 µg/mL; against Enterococcus faecalis [5], more than 128 µg/mL; in data set [6], 4 µg/mL (≈ 8.69 µM). For the same compound, the MIC in the data set with Escherichia coli [7] was 64 µg/mL (≈ 139 µM); against Streptococcus pneumoniae [8] it was 64 µg/mL (≈ 139 µM); in the data set with Streptococcus pneumoniae [10], 2 µg/mL (≈ 4.34 µM); against Escherichia coli [11], more than 128 µg/mL; in data set [12], 0.5 µg/mL (≈ 1.09 µM); in the data set with Enterococcus faecium [13], more than 128 µg/mL. In addition, the MIC was 32 µg/mL (≈ 69.5 µM) in the data set on Pseudomonas aeruginosa [14]; 0.25 µg/mL (≈ 0.543 µM) in the data set with Staphylococcus aureus [15]; more than 128 µg/mL in the data set on Pseudomonas aeruginosa [16]; 0.5 µg/mL (≈ 1.09 µM) in data set [17]; more than 128 µg/mL in the data set on Enterococcus faecium [18]; more than 128 µg/mL with Pseudomonas aeruginosa [19]. Besides, the values for the MIC against Staphylococcus aureus [20], against Staphylococcus aureus [21] and with Klebsiella pneumoniae [22] were more than 128 µg/mL, 0.5 µg/mL (≈ 1.09 µM) and more than 128 µg/mL, respectively. The compound further gave a CC50 at 72 h in data set [9] of 49.6 µg/mL (≈ 108 µM).
With `CCO/N=C(\C)CN1CCN(c2c(F)cc3c(=O)c(C(=O)O)cn(C4CC4)c3c2OC)CC1C` (stereo not drawn), the MIC is more than 128 µg/mL in the data set with Enterococcus faecalis [1]; more than 128 µg/mL in the data set on Klebsiella pneumoniae [2]; more than 128 µg/mL against Pseudomonas aeruginosa [3]; more than 128 µg/mL against Escherichia coli [4]; more than 128 µg/mL in the data set on Enterococcus faecalis [5]; 0.25 µg/mL (≈ 0.527 µM) in [6]. The MIC in the data set with Escherichia coli [7] was 128 µg/mL (≈ 270 µM); against Streptococcus pneumoniae [8], more than 128 µg/mL; against Streptococcus pneumoniae [10], 2 µg/mL (≈ 4.21 µM); in the data set with Escherichia coli [11], more than 128 µg/mL; in [12], 0.25 µg/mL (≈ 0.527 µM); in the data set with Enterococcus faecium [13], more than 128 µg/mL. Also, the MIC against Pseudomonas aeruginosa [14] is more than 128 µg/mL; against Staphylococcus aureus [15] it was 0.25 µg/mL (≈ 0.527 µM); with Pseudomonas aeruginosa [16] it was more than 128 µg/mL; in data set [17] it was 0.25 µg/mL (≈ 0.527 µM); against Enterococcus faecium [18], more than 128 µg/mL; against Pseudomonas aeruginosa [19] it was more than 128 µg/mL. Further, the MIC against Staphylococcus aureus [20] was 0.25 µg/mL (≈ 0.527 µM); in the data set on Staphylococcus aureus [21], 0.125 µg/mL (≈ 0.263 µM); in the data set on Klebsiella pneumoniae [22], more than 128 µg/mL. Besides, in data set [9], half-maximal cytotoxicity (CC50 at 72 h) was put at 31.2 µg/mL (≈ 65.9 µM).
